# Experimental data pooled from the literature.
# Lines come from different studies, so protocols differ.
# Target: Tyrosine-protein kinase SYK (SYK, Homo sapiens, UniProt P43405)
SMILES,test,setting,endpoint,result
Cn1cc(-c2cc(F)cc(N3CCn4c(cc5c4CCCC5)C3=O)c2CO)cc(Nc2ccc(N3CCN(C4COC4)CC3)cn2)c1=O,"enzyme activity, inhibitor",0.1 µM,inhibition,12%
Cc1nn(C)cc1-c1nc2c(N3CCN(Cc4ccc(Cl)cc4)CC3)c(Cl)cnc2[nH]1,"binding, competition with immobilised ligand",1 µM,remaining binding,100%
O=c1[nH]c2ccccc2n1C1CCN(Cc2ccc(-c3[nH]c4cc5ncnc5cc4nc3-c3ccccc3)cc2)CC1,cell-free assay,0.5 µM,remaining signal,97.9%
COc1ncccc1-c1cnn2ccc(N3CCN(C(=O)OC(C)C)CC3)nc12,"binding, competition with immobilised ligand",1 µM,remaining binding,100%
Cn1cc(-c2cccc(N3CCc4c(sc5c4CC(C)(C)C5)C3=O)c2CO)cc(Nc2ccncn2)c1=O,"enzyme activity, inhibitor",1 µM,inhibition,0%
Cn1cncc1[C@@](O)(COc1ccc(C#N)cc1-c1ccc(OC(F)(F)F)cc1)c1ccc(C#N)cc1,"cell-free assay, competition with immobilised ligand",1 µM,remaining binding,100%
C#Cc1n[nH]c2c(-c3cn([C@@H](C)c4ccccn4)c(=O)[nH]c3=O)cc(F)cc12,"enzyme activity, inhibitor",0.1 µM,inhibition,3.3%
Nc1ncc(-c2nc(N3CCOCC3)nc(N3CCOCC3)n2)c(C(F)F)n1,"binding, competition with immobilised ligand",10 µM,remaining binding,61%
N#CC1(c2ccccn2)CCN(Cc2cc(C(=O)O)c(=O)n3ccccc23)CC1,"cell-free assay, competition with immobilised ligand",1 µM,remaining binding,92%
